Results: ChEMBL document CHEMBL1152645, “Structure-based drug design identifies novel LPA3 antagonists” (Bioorg Med Chem, 2009)
Calls of active or inactive are those of the source. The rule behind the calls is not given here.

How the values were obtained:
[1] = biological target: T1, Lysophosphatidic acid receptor 3 (Homo sapiens) (UniProt Q9UBY5); assay: Agonist activity at LPA3 receptor expressed in rat RH7777 cells assessed as effect on intracellular calcium response at 10 uM; type: functional, cell-based
T1 sequence (whole entry): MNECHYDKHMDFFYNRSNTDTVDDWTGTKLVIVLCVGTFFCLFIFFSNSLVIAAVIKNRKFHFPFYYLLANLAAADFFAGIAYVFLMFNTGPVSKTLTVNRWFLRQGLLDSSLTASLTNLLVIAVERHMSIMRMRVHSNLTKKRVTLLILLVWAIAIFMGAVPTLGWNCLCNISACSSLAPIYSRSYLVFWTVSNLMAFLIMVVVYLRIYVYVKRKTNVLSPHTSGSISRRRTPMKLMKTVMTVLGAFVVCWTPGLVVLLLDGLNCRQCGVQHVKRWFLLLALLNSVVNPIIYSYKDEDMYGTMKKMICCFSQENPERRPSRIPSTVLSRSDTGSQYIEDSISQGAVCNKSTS
In short: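 Agonist test: compound (methanol stock diluted in buffer) was applied alone to fura-2-loaded, stably receptor-expressing cells after overnight culture and 4-6 h in serum-free medium. Intracellular Ca2+ was followed as the 520 nm emission ratio at 340/380 nm excitation. Run in quadruplicate.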

[2] = biological target: T2, Lysophosphatidic acid receptor 3 (Homo sapiens, UniProt Q9UBY5); assay: Binding affinity to LPA3
T2 sequence (Q9UBY5 whole entry): T1 sequence (whole entry)

[3] = biological target: T3, Lysophosphatidic acid receptor 1 (Homo sapiens, UniProt Q92633); assay: Binding affinity to LPA1
T3 sequence (Q92633 whole entry): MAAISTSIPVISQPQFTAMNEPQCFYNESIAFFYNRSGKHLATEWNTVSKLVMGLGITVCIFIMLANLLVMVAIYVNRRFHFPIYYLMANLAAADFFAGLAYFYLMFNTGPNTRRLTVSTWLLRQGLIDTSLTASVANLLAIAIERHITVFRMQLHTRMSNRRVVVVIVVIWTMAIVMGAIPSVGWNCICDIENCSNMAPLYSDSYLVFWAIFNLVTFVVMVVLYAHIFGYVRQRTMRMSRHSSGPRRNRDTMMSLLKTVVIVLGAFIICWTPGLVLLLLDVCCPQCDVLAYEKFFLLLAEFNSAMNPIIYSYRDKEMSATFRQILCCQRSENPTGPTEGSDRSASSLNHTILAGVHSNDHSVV

[4] = biological target: T3, Lysophosphatidic acid receptor 1; assay: Antagonist activity at LPA1 receptor expressed in rat RH7777 cells assessed as inhibition of LPA-induced intracellular calcium response; type: functional, cell-based
In short: (§1)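 Cells stably expressing the receptor were plated, cultured overnight, serum-starved for 4-6 h and loaded with fura-2. LPA-induced Ca2+ mobilization was measured as the 520 nm emission ratio at 340/380 nm excitation. Compounds were dissolved in methanol and diluted in buffer. IC50 came from concentration-response curves, with samples in quadruplicate.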

[5] = biological target: T2, Lysophosphatidic acid receptor 3; assay: (§2) Antagonist activity at LPA3 receptor expressed in rat RH7777 cells assessed as inhibition of LPA-induced intracellular calcium response; type: functional, cell-based; in short: as §1
[6] = biological target: Lysophosphatidic acid receptor 3 (Homo sapiens) (UniProt Q9UBY5); assay: Antagonist activity at LPA3 receptor expressed in rat RH7777 cells assessed as inhibition of LPA-induced calcium response at 10 uM
[7] = biological target: T1, Lysophosphatidic acid receptor 3 (Homo sapiens); assay: as §2; type: functional, cell-based; in short: as §1
[8] = biological target: T4, Lysophosphatidic acid receptor 5 (Homo sapiens, UniProt Q9H1C0); assay: Binding affinity to LPA5
T4 sequence (Q9H1C0 whole entry): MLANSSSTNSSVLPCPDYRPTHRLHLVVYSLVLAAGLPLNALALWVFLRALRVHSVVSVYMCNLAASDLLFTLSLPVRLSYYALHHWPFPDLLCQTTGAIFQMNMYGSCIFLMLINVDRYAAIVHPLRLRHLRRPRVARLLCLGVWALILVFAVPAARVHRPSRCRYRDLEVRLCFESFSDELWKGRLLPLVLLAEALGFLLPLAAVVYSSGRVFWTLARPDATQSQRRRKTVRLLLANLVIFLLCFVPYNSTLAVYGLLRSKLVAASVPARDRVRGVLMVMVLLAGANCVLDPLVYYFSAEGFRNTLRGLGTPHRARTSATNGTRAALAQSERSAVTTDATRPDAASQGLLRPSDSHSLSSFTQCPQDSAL

[9] = biological target: T4, Lysophosphatidic acid receptor 5; assay: Antagonist activity at LPA5 receptor expressed in rat RH7777 cells assessed as inhibition of LPA-induced intracellular calcium response; type: functional, cell-based; in short: as §1

## CC(=O)COc1ccc(NC(=O)CN2C(=O)c3ccc([N+](=O)[O-])cc3C2=O)cc1
[1]
  Activity: Active

## Cc1ccc(Oc2ccc3c(c2)C(=O)N(CC(=O)O)C3=O)cc1
[2]
  Ki: 1080 nM
[3]
  Ki: 311 nM
[4]
  IC50: 609 nM
[5]
  IC50: 2990 nM

## O=C(O)CCCN1C(=O)c2ccc(Oc3cccc([N+](=O)[O-])c3)cc2C1=O
[6]
  inhibition: 18%

## O=C(O)CCCN1C(=O)c2ccc(C(=O)c3cccc([N+](=O)[O-])c3)cc2C1=O
[6]
  inhibition: 10%

## Cc1c(C(=O)O)cccc1N1C(=O)c2ccc(Oc3cccc([N+](=O)[O-])c3)cc2C1=O
[6]
  inhibition: 42%

## O=C1c2ccc(Oc3cccc([N+](=O)[O-])c3)cc2C(=O)N1Cc1cccnc1
[6]
  inhibition: 38%

## O=C(O)COc1ccc(N2C(=O)c3ccc(Oc4cccc([N+](=O)[O-])c4)cc3C2=O)cc1
[1]
  Activity: Active

## O=C(O)CN1C(=O)c2ccc(Oc3cccc([N+](=O)[O-])c3)cc2C1=O
[7]
  Imax: 50%

## O=C(O)CN1C(=O)c2ccc(C(=O)c3cccc([N+](=O)[O-])c3)cc2C1=O
[1]
  Activity: Active

## O=C(O)c1cc(C(=O)O)cc(N2C(=O)c3ccc(Oc4cccc([N+](=O)[O-])c4)cc3C2=O)c1
[6]
  inhibition: 43%

## CC(=O)c1ccc(NC(=O)c2cccc(N3C(=O)c4ccc([N+](=O)[O-])cc4C3=O)c2)cc1
[6]
  inhibition: 18%

## O=C(O)c1ccc2c(c1)C(=O)N(c1cccc(Oc3ccc([N+](=O)[O-])cc3)c1)C2=O
[2]
  Ki: 230 nM
[3]
  Ki: 48 nM
[4]
  IC50: 94 nM
[8]
  Ki: 292 nM
[5]
  IC50: 752 nM
[6]
  inhibition: 82%
[9]
  IC50: 463 nM

## O=C(O)c1ccccc1N1C(=O)c2ccc(Oc3ccc([N+](=O)[O-])cc3)cc2C1=O
[6]
  inhibition: 38%
